Measured values as given in ChEMBL document CHEMBL4411269, “Required Immunoproteasome Subunit Inhibition Profile for Anti-Inflammatory Efficacy and Clinical Candidate KZR-616 ((2 S,3 R)- N-(( S)-3-(Cyclopent-1-en-1-yl)-1-(( R)-2-methyloxiran-2-yl)-1-oxopropan-2-yl)-3-hydroxy-3-(4-methoxyphenyl)-2-(( S)-2-(2-morpholinoacetamido)propanamido)propenamide)” (J Med Chem, 2018).
Values after ≈ are worked out from the molar mass of the structure shown. Active and inactive are the calls of the source. No cut-off for these calls is given here.

How the values were obtained:
[1] = molecular target: T1, Proteasome Macropain subunit MB1 (Homo sapiens, UniProt P28074); experiment: Inhibition of 20S proteosome beta 5 in human MOLT4 cells by ELISA; format: cell-based
T1 sequence (P28074 whole entry): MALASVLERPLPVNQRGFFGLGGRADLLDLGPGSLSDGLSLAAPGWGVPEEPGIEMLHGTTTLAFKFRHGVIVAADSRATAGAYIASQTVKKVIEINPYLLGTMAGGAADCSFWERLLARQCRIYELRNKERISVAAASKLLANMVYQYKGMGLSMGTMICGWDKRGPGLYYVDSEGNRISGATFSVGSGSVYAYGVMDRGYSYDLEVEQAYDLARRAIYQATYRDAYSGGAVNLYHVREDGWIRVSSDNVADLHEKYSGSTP

[2] = molecular target: T2, Proteasome subunit beta type-9 (Mus musculus, UniProt P28076); experiment: Inhibition of LMP2 in mouse A20 cells by ELISA; format: cell-based
T2 sequence (P28076 whole entry): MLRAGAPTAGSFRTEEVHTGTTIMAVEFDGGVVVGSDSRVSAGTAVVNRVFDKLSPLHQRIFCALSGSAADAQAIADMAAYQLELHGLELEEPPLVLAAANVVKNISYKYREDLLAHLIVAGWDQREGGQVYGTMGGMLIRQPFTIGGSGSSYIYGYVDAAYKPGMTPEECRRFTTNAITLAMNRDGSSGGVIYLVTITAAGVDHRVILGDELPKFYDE
Summary of the method: (§1)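 Mouse A20 B-cell lymphoma cell lysate (1 mg/mL, hypotonic 20 mM Tris pH 8, 5 mM EDTA) treated with serially diluted compound for 1 h at 25 °C. Then 5 μM biotinylated active-site probe for 2 h at 25 °C, guanidine denaturation and streptavidin bead capture. Subunit-specific antibody and HRP chemiluminescence, signal normalized to protein, IC50 from percent activity versus DMSO controls.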

[3] = molecular target: T3, Proteasome subunit beta type-10 (Mus musculus, UniProt O35955); experiment: Inhibition of MECL1 in mouse A20 cells by ELISA; format: cell-based; summary of the method: as §1
T3 sequence (O35955 whole entry): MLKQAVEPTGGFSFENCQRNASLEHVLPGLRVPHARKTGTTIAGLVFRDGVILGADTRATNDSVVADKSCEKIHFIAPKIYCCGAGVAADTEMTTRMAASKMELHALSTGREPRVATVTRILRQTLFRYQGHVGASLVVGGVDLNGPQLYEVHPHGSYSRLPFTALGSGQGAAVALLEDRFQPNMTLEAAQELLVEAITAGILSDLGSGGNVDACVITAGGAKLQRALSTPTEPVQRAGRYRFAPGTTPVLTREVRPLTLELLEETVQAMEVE

[4] = molecular target: Proteasome subunit beta type-2 (Mus musculus, UniProt Q9R1P3); experiment: Inhibition of 20S proteosome beta 2 in mouse A20 cells by ELISA; format: cell-based
Sequence of Proteasome subunit beta type-2 (Q9R1P3 whole entry): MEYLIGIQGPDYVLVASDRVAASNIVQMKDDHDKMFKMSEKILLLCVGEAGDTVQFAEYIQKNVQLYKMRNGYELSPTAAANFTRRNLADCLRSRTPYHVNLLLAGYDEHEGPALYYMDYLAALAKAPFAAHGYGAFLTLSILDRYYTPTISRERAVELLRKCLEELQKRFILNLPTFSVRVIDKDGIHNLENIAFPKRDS

[5] = molecular target: T4, Proteasome subunit beta type-8 (Mus musculus, UniProt P28063); experiment: Inhibition of LMP7 in mouse A20 cells by ELISA; format: cell-based; summary of the method: as §1
T4 sequence (P28063 whole entry): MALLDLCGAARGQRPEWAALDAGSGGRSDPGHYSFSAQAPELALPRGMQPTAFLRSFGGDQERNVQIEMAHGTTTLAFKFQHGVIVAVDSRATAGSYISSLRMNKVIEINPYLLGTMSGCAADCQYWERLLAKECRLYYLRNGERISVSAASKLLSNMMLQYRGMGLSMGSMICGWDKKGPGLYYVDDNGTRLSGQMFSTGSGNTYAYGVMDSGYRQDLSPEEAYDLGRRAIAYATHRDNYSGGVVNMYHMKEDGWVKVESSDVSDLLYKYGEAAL

[6] = molecular target: T5, Proteasome subunit beta type-9 (Homo sapiens, UniProt P28065); experiment: Inhibition of LMP2 in human MOLT4 cells by ELISA; format: cell-based
T5 sequence (P28065 whole entry): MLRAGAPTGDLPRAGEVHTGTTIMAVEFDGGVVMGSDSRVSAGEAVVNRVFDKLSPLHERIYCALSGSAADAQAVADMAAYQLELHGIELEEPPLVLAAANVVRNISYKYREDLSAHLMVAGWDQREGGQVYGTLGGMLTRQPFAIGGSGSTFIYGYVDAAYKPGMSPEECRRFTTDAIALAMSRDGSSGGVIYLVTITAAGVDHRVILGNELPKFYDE

[7] = molecular target: T6, Proteasome subunit beta type-5 (Mus musculus, UniProt O55234); experiment: Inhibition of 20S proteosome beta 5 in mouse A20 cells by ELISA; format: cell-based
T6 sequence (O55234 whole entry): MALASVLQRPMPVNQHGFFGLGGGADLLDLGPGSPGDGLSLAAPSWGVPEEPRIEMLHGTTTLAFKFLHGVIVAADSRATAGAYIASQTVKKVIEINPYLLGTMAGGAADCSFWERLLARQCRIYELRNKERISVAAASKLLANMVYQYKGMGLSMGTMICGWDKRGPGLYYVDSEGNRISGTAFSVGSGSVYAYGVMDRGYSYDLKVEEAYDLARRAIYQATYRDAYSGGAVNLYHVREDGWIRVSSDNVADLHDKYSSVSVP

[8] = molecular target: T7, Proteasome subunit beta type-8 (Homo sapiens, UniProt P28062); experiment: Inhibition of LMP7 in human MOLT4 cells by ELISA; format: cell-based
T7 sequence (P28062 whole entry): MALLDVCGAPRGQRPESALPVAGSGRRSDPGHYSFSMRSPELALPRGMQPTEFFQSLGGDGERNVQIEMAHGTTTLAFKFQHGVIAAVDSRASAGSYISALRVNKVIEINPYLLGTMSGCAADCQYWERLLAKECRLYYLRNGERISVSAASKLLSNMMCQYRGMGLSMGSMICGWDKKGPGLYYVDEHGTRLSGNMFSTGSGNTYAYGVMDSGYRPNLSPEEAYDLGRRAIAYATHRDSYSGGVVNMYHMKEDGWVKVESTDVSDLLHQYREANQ

[9] = molecular target: T8, Proteasome subunit beta type-10 (Homo sapiens, UniProt P40306); experiment: Inhibition of MECL1 in human MOLT4 cells by ELISA; format: cell-based
T8 sequence (P40306 whole entry): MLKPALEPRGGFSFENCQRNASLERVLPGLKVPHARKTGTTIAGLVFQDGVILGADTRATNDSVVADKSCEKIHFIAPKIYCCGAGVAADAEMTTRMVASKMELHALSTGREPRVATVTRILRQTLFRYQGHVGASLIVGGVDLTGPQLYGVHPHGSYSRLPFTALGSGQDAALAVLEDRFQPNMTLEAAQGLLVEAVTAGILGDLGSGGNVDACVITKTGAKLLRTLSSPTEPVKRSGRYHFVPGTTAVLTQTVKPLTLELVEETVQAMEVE

[10] = Solubility of the compound in phosphate buffer at pH 7.2 at 10 mg/ml after 24 hrs by HPLC-UV method; format: physicochemical
Summary of the method: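 Compound shaken at a target 10 mg/mL in 50 mM potassium phosphate buffer for 24 h at 25 °C, then centrifuged at 15 000 rpm for 15 min. Supernatant diluted 100-fold in DMSO and quantified by HPLC-UV (220/254/280 nm) against a three-level DMSO standard curve, in duplicate.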

[11] = Half life in Sprague-Dawley rat at 2 to 9 mg/kg, iv administered as bolus dose by LC/MS-MS analysis; format: ADME, organism-based; details: in vivo
PBMC [12] = experiment: Antiinflammatory activity in human PBMC assessed as reduction in anti-CD3/CD28 antibody-stimulated TNF-alpha expression at 250 nM preincubated for 1 hr followed by anti-CD3/CD28 antibody stimulation measured after 24 hrs by ELISA; format: functional, cell-based
Summary of the method: (§2)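 Healthy-donor PBMC, thawed from cryopreservation, 250 000 cells/well in RPMI 1640/5% FBS. Pretreated 1 h at 37 °C with compound alone or combined (0.1% DMSO final), washed 4 times, then stimulated 24 h with anti-CD3 and anti-CD28 antibodies. TNFα and IFNγ in supernatants by electrochemiluminescent ELISA; expressed relative to DMSO-treated controls (n = 6).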

[13] = molecular target: T9, Proteasome subunit beta type-8 (Homo sapiens) (UniProt P28062); experiment: Inhibition of LMP7 in human PBMC at 250 nM by ELISA
T9 sequence (whole entry): T7 sequence (P28062 whole entry)
Summary of the method: (§3)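 Cryopreserved healthy-donor human PBMC in RPMI 1640 with 5% heat-inactivated FBS, exposed to compound (0.1% DMSO final) for 1 h at 37 °C, 5% CO2, then washed. Subunit-specific active-site occupancy read by ProCISE: biotinylated active-site probe binding, denaturation, streptavidin capture, subunit-specific antibody and HRP chemiluminescence. Signal normalized to protein and expressed relative to DMSO controls.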

PBMC [14] = experiment: Antiinflammatory activity in human PBMC assessed as reduction in anti-CD3/CD28 antibody-stimulated IFN-gamma expression at 250 nM preincubated for 1 hr followed by anti-CD3/CD28 antibody stimulation measured after 24 hrs by ELISA; format: functional, cell-based; summary of the method: as §2
[15] = molecular target: T10, Proteasome subunit beta type-9 (Homo sapiens) (UniProt P28065); experiment: Inhibition of LMP2 in human PBMC at 250 nM by ELISA; summary of the method: as §3
T10 sequence (whole entry): T5 sequence (P28065 whole entry)

PBMC [16] = experiment: Antiinflammatory activity in human PBMC assessed as reduction in LPS-stimulated p40 subunit of […] expression at 250 nM preincubated for 1 hr followed by LPS stimulation measured after 24 hrs by ELISA; format: functional, cell-based
Summary of the method: (§4)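 Cryopreserved healthy-donor PBMC in RPMI 1640 with 5% heat-inactivated FBS, 250 000 cells/well. Compound (0.1% DMSO final) for 1 h at 37 °C, 5% CO2, then 4 washes with medium. Stimulated with 1 μg/mL LPS for 24 h; supernatant TNFα, IL-6 and IL-12/23p40 by electrochemiluminescent immunoassay. Mean level relative to DMSO controls, n = 6.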

PBMC [17] = experiment: Antiinflammatory activity in human PBMC assessed as reduction in LPS-stimulated TNF-alpha expression at 250 nM preincubated for 1 hr followed by LPS stimulation measured after 24 hrs by ELISA; format: functional, cell-based; summary of the method: as §4
PBMC [18] = experiment: Antiinflammatory activity in human PBMC assessed as reduction in LPS-stimulated IL-6 expression at 250 nM preincubated for 1 hr followed by LPS stimulation measured after 24 hrs by ELISA; format: functional, cell-based; summary of the method: as §4

| Structure (SMILES) | IC50 [1] [nM] | IC50 [2] [nM] | IC50 [5] [nM] | IC50 [6] [nM] | IC50 [7] [nM] | IC50 [8] [nM] | IC50 [9] [nM] | solubility at 24 h [10] [µg/mL] | also measured |
| --- | --- | --- | --- | --- | --- | --- | --- | --- | --- |
| CC(C)C[C@H](NC(=O)CN1CCCCCC1)C(=O)N[C@@H](Cc1ccccc1)C(=O)N[C@@H](Cc1ccccc1)C(=O)[C@@]1(C)CO1 | 39 | 415 | 56 | 415 | 38 | 49 | 97 |  | IC50 [3]: 159 nM; IC50 [4]: 141 nM |
| COc1ccc(C[C@H](NC(=O)[C@@H](C)NC(=O)[C@H]2CC[C@H](O)CC2)C(=O)N[C@@H](CC2CCC2)C(=O)[C@@]2(C)CO2)cc1 |  |  | 556 |  | 6810 |  |  | 979 (≈ 1760 µM) |  |
| CC1=C(C(=O)N[C@@H](C)C(=O)N[C@@H](Cc2c[nH]c3ccccc23)C(=O)N[C@@H](Cc2ccccc2)C(=O)[C@@]2(C)CO2)Cc2ccccc21 | 54 |  | 50 |  | 47 | 38 |  | 1.85 (≈ 2.99 µM) |  |
| CC(C)C[C@H](NC(=O)[C@H](CCc1ccccc1)NC(=O)CN1CCOCC1)C(=O)N[C@@H](Cc1ccccc1)C(=O)N[C@@H](CC(C)C)C(=O)[C@@]1(C)CO1 [CARFILZOMIB] |  |  |  |  |  |  |  |  | half-life [11]: < 15 min |
| COc1ccc(C[C@H](NC(=O)[C@@H](C)NC(=O)C2CCCCC2)C(=O)N[C@@H](Cc2ccccc2)C(=O)[C@@]2(C)CO2)cc1 |  |  | 141 |  | 118 |  |  | 12.1 (≈ 21.5 µM) |  |
| COc1ccc(C[C@H](NC(=O)[C@H](C)NC(=O)CN2CCOCC2)C(=O)N[C@@H](CC2=CCCC2)C(=O)[C@@]2(C)CO2)cc1 |  |  | 110 | 223 | 694 |  |  | 2730 (≈ 4790 µM) |  |
| CC1=C(C(=O)N[C@H](C)C(=O)N[C@@H](Cc2c[nH]c3ccccc23)C(=O)N[C@@H](Cc2ccccc2)C(=O)[C@@]2(C)CO2)Cc2ccccc21 | 1670 | 4780 | 573 | 2210 | 1360 | 39 | > 25000 | 0.75 (≈ 1.21 µM) |  |
| COc1ccc(C[C@H](NC(=O)[C@@H](C)NC(=O)[C@H]2CC[C@H](O)CC2)C(=O)N[C@@H](Cc2ccccc2)C(=O)[C@@]2(C)CO2)cc1 | 782 |  | 262 | 3530 | 507 | 23 | > 25000 | 240 (≈ 414 µM) |  |
| COc1ccc(C[C@H](NC(=O)[C@@H](C)NC(=O)C2=C(C)c3ccccc3C2)C(=O)N[C@@H](Cc2ccccc2)C(=O)[C@@]2(C)CO2)cc1 | 3620 |  | 764 |  | 2340 | 76 |  | 1.4 (≈ 2.3 µM) |  |
| COc1ccc(C[C@H](NC(=O)[C@H](C)NC(=O)CN2CCOCC2)C(=O)N[C@@H](Cc2ccccc2)C(=O)[C@@]2(C)CO2)cc1 |  | 328 | 98 |  | 401 |  |  | < 0.5 | Activity (PBMC [12]): Active; IC50 [3]: 699 nM; inhibition [13]: Active; Activity (PBMC [14]): Active; inhibition [15]: Active; inhibition (PBMC [16]): Active; Activity (PBMC [17]): Active; Activity (PBMC [18]): Active |
